Laboratory results from ChEMBL document CHEMBL4396972, “Glycyrrhizic acid derivatives as Dengue virus inhibitors” (Bioorg Med Chem Lett, 2019).
The source made the active and inactive calls. The rule behind the calls is not given here.

How the values were obtained:
[1] = tested on: dengue virus type 2; test: Antiviral activity against DENV2 16681 infected in African green monkey Vero E6 cells assessed as reduction in virus induced cytopathic effect at 10 uM measured after 96 hrs by reverse phase contrast microscopy; format: functional, organism-based; details: Vero C1008
How it was run: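 Vero E6 cells in supporting DMEM infected with DENV2 strain 16681 (MOI 0.01), then treated immediately with compound at 10 μM. After 96 h incubation, cytopathic effect photographed by reverse phase-contrast microscopy and scored semi-quantitatively (−, +, ++, +++) against infected controls.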

[2] = tested on: dengue virus type 2; test: Antiviral activity against DENV2 16681 infected in African green monkey Vero E6 cells assessed as inhibitory rate of NS4B positive cells at 10 uM measured after 96 hrs incubation by DAPI staining based immunofluorescence method; format: functional; details: Dengue virus, 16681, Vero C1008, 96 h
How it was run: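 Vero E6 cells in DMEM infected with DENV2 strain 16681 at MOI 0.01, treated at once with compound (0, 0.1, 1, 10 μM), 96 h. Immunofluorescence with anti-NS4B antibody and DAPI counterstain. Infectivity taken as NS4B-positive cells over DAPI-stained total cells. Inhibitory rate = (1 − NS4B-positive % treated infected / NS4B-positive % mock-treated infected) × 100.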

[3] = tested on: dengue virus type 2; test: Antiviral activity against DENV2 16681 infected in African green monkey Vero E6 cells assessed as inhibitory rate of NS4B positive cells measured after 96 hrs incubation by DAPI staining based immunofluorescence method; format: functional, organism-based; details: for IC50: Dengue virus, 16681, Vero C1008, 96 h; for inhibition: Vero C1008
How it was run: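 Vero E6 cells in DMEM, infected with DENV2 strain 16681 at MOI 0.01 and treated with compound (0, 0.1, 1, 10 μM; single 10 μM for screening). After 96 h, immunofluorescence with anti-NS4B antibody and DAPI nuclear counterstain. Infectivity = NS4B-positive cells / DAPI-stained cells. Inhibitory rate = (1 − NS4B-positive % treated / NS4B-positive % mock-treated infected) × 100. IC50 derived from NS4B-positive percentages across concentrations.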

[4] = Therapeutic index, ratio of CC50 for African green monkey Vero E6 cells to IC50 for DENV2 16681 infected in African green monkey Vero E6 cells; format: toxicity, Vero C1008; details: read-out: Ratio CC50/IC50
How it was run: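 TI = CC50/IC50. CC50 comes from the Vero E6 MTT survival test. IC50 comes from the NS4B-positive cell fraction by immunofluorescence in DENV2 16681-infected Vero E6 cells (MOI 0.01, 96 h, 0–10 μM).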

[5] = tested on: dengue virus type 2; test: Antiviral activity against DENV2 16681 infected in African green monkey Vero E6 cells assessed as reduction in virus induced cytopathic effect measured after 96 hrs by reverse phase contrast microscopy; format: functional, organism-based; details: Vero C1008
How it was run: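 Vero E6 cells in DMEM infected with DENV2 16681 at MOI 0.01, compound added immediately (screen at 10 μM, then 0, 0.1, 1, 10 μM). Photographed 96 h post infection by phase-contrast microscopy. CPE reduction scored qualitatively (−, +, ++, +++).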

[6] = tested on: Vero C1008; test: Cytotoxicity against African green monkey Vero E6 cells assessed as reduction in survival rate measured after 48 hrs by MTT assay; format: cell-based; details: chlorocebus sabaeus, vero c1008, 48 h
How it was run: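 MTT viability test on Vero E6 cells in DMEM over a range of compound concentrations. CC50 calculated from survival of treated cells relative to mock cells.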

SMILES	inhibition [1]	inhibition at 10 µM [2] [%]	also measured
COC(=O)CC[C@H](NC(=O)[C@H]1O[C@@H](O[C@H]2[C@@H](O[C@H]3CC[C@]4(C)[C@H]5C(=O)C=C6[C@@H]7C[C@@](C)(C(=O)N[C@@H](CCC(=O)OC)C(=O)OC)CC[C@]7(C)CC[C@@]6(C)[C@]5(C)CC[C@H]4C3(C)C)O[C@H](C(=O)N[C@@H](CCC(=O)OC)C(=O)OC)[C@@H](O)[C@@H]2O)[C@H](O)[C@@H](O)[C@@H]1O)C(=O)OC	inactive	–	–
COC(=O)[C@@H](Cc1c[nH]c2ccccc12)NC(=O)[C@H]1O[C@@H](O[C@H]2[C@@H](O[C@H]3CC[C@]4(C)[C@H]5C(=O)C=C6[C@@H]7C[C@@](C)(C(=O)N[C@H](Cc8c[nH]c9ccccc89)C(=O)OC)CC[C@]7(C)CC[C@@]6(C)[C@]5(C)CC[C@H]4C3(C)C)O[C@H](C(=O)N[C@H](Cc3c[nH]c4ccccc34)C(=O)OC)[C@@H](O)[C@@H]2O)[C@H](O)[C@@H](O)[C@@H]1O	inactive	–	–
COC(=O)[C@H](CC(C)C)NC(=O)[C@H]1O[C@@H](O[C@H]2[C@@H](O[C@H]3CC[C@]4(C)[C@H]5C(=O)C=C6[C@@H]7C[C@@](C)(C(=O)N[C@@H](CC(C)C)C(=O)OC)CC[C@]7(C)CC[C@@]6(C)[C@]5(C)CC[C@H]4C3(C)C)O[C@H](C(=O)N[C@@H](CC(C)C)C(=O)OC)[C@@H](O)[C@@H]2O)[C@H](O)[C@@H](O)[C@@H]1O	inactive	–	–
COC(=O)[C@@H](CC(C)C)NC(=O)[C@H]1O[C@@H](O[C@H]2[C@@H](O[C@H]3CC[C@]4(C)[C@H]5C(=O)C=C6[C@@H]7C[C@@](C)(C(=O)N[C@H](CC(C)C)C(=O)OC)CC[C@]7(C)CC[C@@]6(C)[C@]5(C)CC[C@H]4C3(C)C)O[C@H](C(=O)N[C@H](CC(C)C)C(=O)OC)[C@@H](O)[C@@H]2O)[C@H](O)[C@@H](O)[C@@H]1O	Active	53.1	–
COC(=O)[C@@]1(C)CC[C@]2(C)CC[C@]3(C)C(=CC(=O)[C@@H]4[C@@]5(C)CC[C@H](O[C@H]6O[C@H](C(=O)NN)[C@@H](O)[C@H](O)[C@H]6O[C@@H]6O[C@H](C(=O)NN)[C@@H](O)[C@H](O)[C@H]6O)C(C)(C)[C@@H]5CC[C@]43C)[C@@H]2C1	inactive	–	–
CC1(C)[C@@H](O[C@H]2O[C@H](C(=O)N[C@@H](Cc3ccccc3)C(=O)O)[C@@H](O)[C@H](O)[C@H]2O[C@@H]2O[C@H](C(=O)N[C@@H](Cc3ccccc3)C(=O)O)[C@@H](O)[C@H](O)[C@H]2O)CC[C@]2(C)[C@H]3C(=O)C=C4[C@@H]5C[C@@](C)(C(=O)N[C@@H](Cc6ccccc6)C(=O)O)CC[C@]5(C)CC[C@@]4(C)[C@]3(C)CC[C@@H]12	inactive	–	–
CC[C@H](C)[C@H](NC(=O)[C@H]1O[C@@H](O[C@H]2[C@@H](O[C@H]3CC[C@]4(C)[C@H]5C(=O)C=C6[C@@H]7C[C@@](C)(C(=O)N[C@H](C(=O)OC)[C@@H](C)CC)CC[C@]7(C)CC[C@@]6(C)[C@]5(C)CC[C@H]4C3(C)C)O[C@H](C(=O)N[C@H](C(=O)OC)[C@@H](C)CC)[C@@H](O)[C@@H]2O)[C@H](O)[C@@H](O)[C@@H]1O)C(=O)OC	inactive	–	–
COC(=O)[C@H](Cc1ccc(O)cc1)NC(=O)[C@H]1O[C@@H](O[C@H]2[C@@H](O[C@H]3CC[C@]4(C)[C@H]5C(=O)C=C6[C@@H]7C[C@@](C)(C(=O)N[C@@H](Cc8ccc(O)cc8)C(=O)OC)CC[C@]7(C)CC[C@@]6(C)[C@]5(C)CC[C@H]4C3(C)C)O[C@H](C(=O)N[C@@H](Cc3ccc(O)cc3)C(=O)OC)[C@@H](O)[C@@H]2O)[C@H](O)[C@@H](O)[C@@H]1O	inactive	–	–
COC(=O)[C@@]1(C)CC[C@]2(C)CC[C@]3(C)C(=CC(=O)[C@@H]4[C@@]5(C)CC[C@H](O[C@H]6O[C@H](C(=O)N/N=C/c7ccc(O)cc7)[C@@H](O)[C@H](O)[C@H]6O[C@@H]6O[C@H](C(=O)N/N=C/c7ccc(O)cc7)[C@@H](O)[C@H](O)[C@H]6O)C(C)(C)[C@@H]5CC[C@]43C)[C@@H]2C1	Active	32.5	–
COC(=O)[C@H](Cc1ccccc1)NC(=O)[C@H]1O[C@@H](O[C@H]2[C@@H](O[C@H]3CC[C@]4(C)[C@H]5C(=O)C=C6[C@@H]7C[C@@](C)(C(=O)N[C@@H](Cc8ccccc8)C(=O)OC)CC[C@]7(C)CC[C@@]6(C)[C@]5(C)CC[C@H]4C3(C)C)O[C@H](C(=O)N[C@@H](Cc3ccccc3)C(=O)OC)[C@@H](O)[C@@H]2O)[C@H](O)[C@@H](O)[C@@H]1O	inactive	–	–
COC(=O)[C@@H](Cc1ccccc1)NC(=O)[C@H]1O[C@@H](O[C@H]2[C@@H](O[C@H]3CC[C@]4(C)[C@H]5C(=O)C=C6[C@@H]7C[C@@](C)(C(=O)N[C@H](Cc8ccccc8)C(=O)OC)CC[C@]7(C)CC[C@@]6(C)[C@]5(C)CC[C@H]4C3(C)C)O[C@H](C(=O)N[C@H](Cc3ccccc3)C(=O)OC)[C@@H](O)[C@@H]2O)[C@H](O)[C@@H](O)[C@@H]1O	inactive	–	–
COC(=O)C[C@H](NC(=O)[C@H]1O[C@@H](O[C@H]2[C@@H](O[C@H]3CC[C@]4(C)[C@H]5C(=O)C=C6[C@@H]7C[C@@](C)(C(=O)O)CC[C@]7(C)CC[C@@]6(C)[C@]5(C)CC[C@H]4C3(C)C)O[C@H](C(=O)N[C@@H](CC(=O)OC)C(=O)OC)[C@@H](O)[C@@H]2O)[C@H](O)[C@@H](O)[C@@H]1O)C(=O)O	Active	35.8	–
COC(=O)[C@H](CCSC)NC(=O)[C@H]1O[C@@H](O[C@H]2[C@@H](O[C@H]3CC[C@]4(C)[C@H]5C(=O)C=C6[C@@H]7C[C@@](C)(C(=O)N[C@@H](CCSC)C(=O)OC)CC[C@]7(C)CC[C@@]6(C)[C@]5(C)CC[C@H]4C3(C)C)O[C@H](C(=O)N[C@@H](CCSC)C(=O)OC)[C@@H](O)[C@@H]2O)[C@H](O)[C@@H](O)[C@@H]1O	Active	66.3	IC50 [3]: 4.5 µM; inhibition [3]: Dose-dependent effect; selectivity ratio [4]: > 22.2; inhibition [5]: Dose-dependent effect; CC50 [6]: > 100 µM
CC1(C)[C@@H](O[C@H]2O[C@H](C(=O)N[C@@H](Cc3ccc(O)cc3)C(=O)O)[C@@H](O)[C@H](O)[C@H]2O[C@@H]2O[C@H](C(=O)N[C@@H](Cc3ccc(O)cc3)C(=O)O)[C@@H](O)[C@H](O)[C@H]2O)CC[C@]2(C)[C@H]3C(=O)C=C4[C@@H]5C[C@@](C)(C(=O)N[C@@H](Cc6ccc(O)cc6)C(=O)O)CC[C@]5(C)CC[C@@]4(C)[C@]3(C)CC[C@@H]12	Active	68.5	IC50 [3]: 2.2 µM; inhibition [3]: Dose-dependent effect; selectivity ratio [4]: > 46.5; inhibition [5]: Dose-dependent effect; CC50 [6]: > 100 µM
COC(=O)CCCCCCCCCCNC(=O)[C@H]1O[C@@H](O[C@H]2[C@@H](O[C@H]3CC[C@]4(C)[C@H]5C(=O)C=C6[C@@H]7C[C@@](C)(C(=O)O)CC[C@]7(C)CC[C@@]6(C)[C@]5(C)CC[C@H]4C3(C)C)O[C@H](C(=O)NCCCCCCCCCCC(=O)OC)[C@@H](O)[C@@H]2O)[C@H](O)[C@@H](O)[C@@H]1O	Active	79.5	IC50 [3]: 1.2 µM; inhibition [3]: Dose-dependent effect; selectivity ratio [4]: > 80; inhibition [5]: Dose-dependent effect; CC50 [6]: > 100 µM
COC(=O)[C@@H](NC(=O)[C@H]1O[C@@H](O[C@H]2[C@@H](O[C@H]3CC[C@]4(C)[C@H]5C(=O)C=C6[C@@H]7C[C@@](C)(C(=O)N[C@H](C(=O)OC)C(C)C)CC[C@]7(C)CC[C@@]6(C)[C@]5(C)CC[C@H]4C3(C)C)O[C@H](C(=O)N[C@H](C(=O)OC)C(C)C)[C@@H](O)[C@@H]2O)[C@H](O)[C@@H](O)[C@@H]1O)C(C)C	inactive	–	–
COC(=O)[C@@]1(C)CC[C@]2(C)CC[C@]3(C)C(=CC(=O)[C@@H]4[C@@]5(C)CC[C@H](O[C@H]6O[C@H](C(=O)N/N=C/c7ccncc7)[C@@H](O)[C@H](O)[C@H]6O[C@@H]6O[C@H](C(=O)N/N=C/c7ccncc7)[C@@H](O)[C@H](O)[C@H]6O)C(C)(C)[C@@H]5CC[C@]43C)[C@@H]2C1	inactive	–	–
COC(=O)[C@@]1(C)CC[C@]2(C)CC[C@]3(C)C(=CC(=O)[C@@H]4[C@@]5(C)CC[C@H](O[C@H]6O[C@H](C(=O)N/N=C/c7ccc(N(C)C)cc7)[C@@H](O)[C@H](O)[C@H]6O[C@@H]6O[C@H](C(=O)N/N=C/c7ccc(N(C)C)cc7)[C@@H](O)[C@H](O)[C@H]6O)C(C)(C)[C@@H]5CC[C@]43C)[C@@H]2C1	inactive	–	–
